Data from ChEMBL document CHEMBL5252546, “Salutaxel, a Conjugate of Docetaxel and a Muramyl Dipeptide (MDP) Analogue, Acts as Multifunctional Prodrug That Inhibits Tumor Growth and Metastasis” (J Med Chem, 2018).
One block for each molecule: values may come before it. Calls of active or inactive are those of the source. The rule behind the calls is not given here.

How the values were obtained:
4T1 [1] = assay: Antitumor activity against mouse 4T1 cells xenografted with BALB/c mouse assessed as reduction lung metastatic nodules at 5.7 mg/kg,iv administrated once per week for 4 weeks; assay type: functional, organism-based
Procedure, shortened: (§1)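 4T1 cells injected into mammary fat pads of BALB/c mice. Dosing iv once per week for 4 weeks, saline vehicle; single-agent arms were given alone or with the peptide component (5b or 6). Endpoints were body weight, tumour volume, tumour weight, lung metastatic nodule count and lung metastasis score. Mean ± SEM, n = 10; ANOVA and Student's t test.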

[2] = Cmax in mouse plasma implanted with mouse 4T1 cells at 5.7 mg/kg,iv measured upto 72 hrs; assay type: ADME, organism-based; parameters: dose 5.7 mg/kg, time < 72 hrs, route iv
[3] = Toxicity in BALB/c mouse xenografted with human MDA-MB-231 cells assessed as body weight loss at 5.7 mg/kg,iv administrated once per week for 3 weeks; assay type: organism-based; details: in vivo, 504 h
Procedure, shortened: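 Nude BALB/c nu/nu mice received subcutaneous human tumour cells into the right flank. Dosing started at mean tumour volume of 100–120 mm3, iv once weekly for 3 weeks; the taxane arm was an equimolar control. Body weight and overt side effects were monitored. Mean ± SEM, n = 8.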

4T1 [4] = assay: Antitumor activity against mouse 4T1 cells xenografted with BALB/c mouse assessed as reduction lung metastatic nodules at 5.7 mg/kg,iv in presence of compound 6 administrated once per week for 4 weeks; assay type: functional, organism-based; procedure, shortened: as §1
4T1 [5] = assay: Antitumor activity against mouse 4T1 cells xenografted with BALB/c mouse assessed as decrease in tumor weight at 5.7 mg/kg,iv administrated once per week for 4 weeks; assay type: functional, organism-based; procedure, shortened: as §1
[6] = Stability in dog plasma assessed as compound remaining at 40 uM incubated for 6 hrs; assay type: ADME, cell-free, Canis lupus familiaris
[7] = AUC (0-infinity) in female rat at 2 mg/kg,iv measured upto 24 hrs; assay type: ADME, organism-based; parameters: time < 24 hrs, dose 2 mg/kg, route iv; details: in vivo
Procedure, shortened: (§2)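 Single iv dose: rats 2, 4 or 8 mg/kg by intravenous injection; Beagle dogs 1, 2 or 4 mg/kg by intravenous infusion. Plasma concentration–time data were analysed by sex and pooled. Reported parameters: Cmax, Tmax, AUC0−t, AUC0−∞, MRT0−∞, t1/2, CL, Vss, given as mean ± SD.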

[8] = AUC (0-infinity) in female Beagle dog at 1 mg/kg,iv measured upto 24 hrs; assay type: ADME, organism-based, Canis lupus familiaris; parameters: dose 1 mg/kg, time < 24 hrs, route iv; details: in vivo; procedure, shortened: as §2
[9] = Plasma protein binding in rat plasma incubated for 4 hrs; assay type: ADME, cell-free; details: read-out: PPB (converted)
4T1 [10] = assay: Antitumor activity against mouse 4T1 cells xenografted with BALB/c mouse assessed as inhibition of tumor growth at 10 mg/kg,iv administrated once per week for 4 weeks; assay type: functional; details: 4T1, 672 h
Procedure, shortened: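 4T1 cells injected into the mammary fat pad of BALB/c mice; iv saline vehicle or 5, 10 or 20 mg/kg once weekly for 4 weeks; body weight, tumour volume, tumour weight, lung metastatic nodule count and metastasis score recorded; n = 10, mean ± SEM, ANOVA and Student's t test.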

[11] = Toxicity in Beagle dog assessed as maximal non-toxic dose at iv administration; assay type: organism-based, Canis lupus familiaris; details: in vivo, read-out: MNTD
[12] = Half life in mouse tumor implanted with mouse 4T1 cells at 10 mg/kg,iv measured upto 72 hrs; assay type: ADME, organism-based, Neoplasm
NCI-H522 = assay: Antiproliferative activity against human NCI-H522 cells assessed inhibition of cell growth incubated for 72 hrs by SRB assay; assay type: functional, cell-based; details: NCI-H522, 72 h
[13] = MRT in mouse tumor implanted with mouse 4T1 cells at 10 mg/kg,iv measured upto 72 hrs; assay type: ADME, organism-based, Neoplasm
4T1 [14] = assay: Antitumor activity against mouse 4T1 cells implanted in BALB/c mouse assessed as decrease in tumor MMP2 expression level at 5 to 20 mg/kg,iv administrated once per week for 4 weeks by western blot assay; assay type: functional, organism-based; details: dose 5-20 mg/kg
Procedure, shortened: (§3)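 4T1 fat-pad model in BALB/c mice, iv once weekly for 4 weeks; MMP9, MMP2 and NOD1 in spleen, lung and tumour by western blot, β-actin loading control; bands averaged over five mice per group, representative of two independent experiments.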

[15] = Stability in mouse plasma assessed as compound remaining at 40 uM incubated for 6 hrs; assay type: ADME, cell-free
[16] = AUC (0-infinity) in rat at 8 mg/kg,iv measured upto 24 hrs; assay type: ADME, organism-based; parameters: time < 24 hrs, dose 8 mg/kg, route iv; details: in vivo; procedure, shortened: as §2
4T1 [17] = assay: Antitumor activity against mouse 4T1 cells implanted in BALB/c mouse assessed as decrease in PROK2 mRNA expression in lung at 20 mg/kg,iv administrated qd for 2 days by qRT-PCR analysis; assay type: functional, organism-based; details: time 2.0 day
Procedure, shortened: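 Day 19 after 4T1 implantation, mice randomised into five groups; iv vehicle or 20 mg/kg plus ip C12-iE-DAP (50 μg/mouse) and MDP (100 μg/mouse) once daily for 2 days; killed after 48 h; lung mRNA for MMP8, MMP9, PROK2, S100A8, S100A9 and IL-1β by qPCR; mean ± SEM.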

[18] = Toxicity in Beagle dog assessed as erythema at 3 to 18 mg/kg,iv measured upto 24 hrs; assay type: organism-based, Canis lupus familiaris; details: in vivo, dose 3-18 mg/kg
4T1 [19] = assay: Antitumor activity against mouse 4T1 cells implanted in BALB/c mouse assessed as decrease in lung MMP2 expression level at 5 to 20 mg/kg,iv administrated once per week for 4 weeks by western blot assay; assay type: functional, organism-based; details: dose 5-20 mg/kg; procedure, shortened: as §3
[20] = AUC (0-t) in female rat at 2 mg/kg,iv measured upto 24 hrs; assay type: ADME, organism-based; parameters: time < 24 hrs, dose 2 mg/kg, route iv; details: in vivo; procedure, shortened: as §2
[21] = Toxicity in BALB/c mouse xenografted with human NCI-H1975 cells assessed as side effects at 10 mg/kg,iv administrated once per week for 3 weeks; assay type: organism-based; details: in vivo, 504 h
[22] = AUC (0-t) in Beagle dog at 4 mg/kg,iv measured upto 24 hrs; assay type: ADME, organism-based, Canis lupus familiaris; parameters: dose 4 mg/kg, time < 24 hrs, route iv; details: in vivo; procedure, shortened: as §2
[23] = Toxicity in Beagle dog assessed as facial swelling at 3 to 18 mg/kg,iv measured upto 24 hrs; assay type: organism-based, Canis lupus familiaris; details: in vivo, dose 3-18 mg/kg
[24] = Toxicity in Beagle dog assessed as decrease in body temperature at 1 to 4 mg/kg,iv measured after 1 to 4 hrs; assay type: organism-based, Canis lupus familiaris; details: in vivo, dose lower 1 mg/kg, time lower 1 hrs, dose upper 4 mg/kg, time upper 4 hrs
[25] = Toxicity in BALB/c mouse xenografted with mouse 4T1 cells assessed as decrease in body weight at 10 mg/kg,iv administrated with doxorubicin combination once per week for 4 weeks; assay type: organism-based; details: in vivo, 672 h
[26] = Clearance in female rat at 8 mg/kg,iv measured upto 24 hrs; assay type: ADME, organism-based; details: in vivo
Procedure, shortened: (§4)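 Rats were given a single iv injection at 2, 4 or 8 mg/kg. Plasma parent drug and released docetaxel were followed over time. Cmax, Tmax, AUC, MRT, t1/2, CL and Vss were reported for males, females and all animals combined.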

[27] = Half life in Beagle dog at 2 mg/kg,iv measured upto 24 hrs; assay type: ADME, organism-based, Canis lupus familiaris; details: in vivo
MCF7 = assay: Antiproliferative activity against human MCF7 cells assessed inhibition of cell growth incubated for 72 hrs by SRB assay; assay type: functional, cell-based; details: MCF7, 72 h
[28] = Clearance in female rat at 4 mg/kg,iv measured upto 24 hrs; assay type: ADME, organism-based; details: in vivo; procedure, shortened: as §4
[29] = Tmax in female Beagle dog at 4 mg/kg,iv measured upto 24 hrs; assay type: ADME, organism-based, Canis lupus familiaris; details: in vivo
[30] = Stability in human plasma assessed as compound remaining at 1 uM incubated for 6 hrs; assay type: ADME, cell-free
[31] = Clearance in female Beagle dog at 4 mg/kg,iv measured upto 24 hrs; assay type: ADME, organism-based, Canis lupus familiaris; details: in vivo
Procedure, shortened: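 Beagle dogs were given a single iv infusion at 1, 2 or 4 mg/kg. Plasma parent drug and released docetaxel were followed over time. Cmax, Tmax, AUC, MRT, t1/2, CL and Vss were reported by sex and for all dogs combined.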

Cmax [2]: 8.09 µM
Compound: CC(=O)O[C@@]12CO[C@@H]1C[C@H](O)[C@@]1(C)C(=O)[C@H](O)C3=C(C)[C@@H](OC(=O)[C@H](O)[C@@H](NC(=O)OC(C)(C)C)c4ccccc4)C[C@@](O)([C@@H](OC(=O)c4ccccc4)[C@H]21)C3(C)C [DOCETAXEL ANHYDROUS]
Activity (4T1 [1]): inactive
Activity [3]: Non-Toxic
Activity (4T1 [4]): inactive
Activity (4T1 [5]): Active

Compound: CC(=O)O[C@@]12CO[C@@H]1C[C@H](O)[C@@]1(C)C(=O)[C@H](O)C3=C(C)[C@@H](OC(=O)[C@H](OC(=O)CCC(=O)NCCCC[C@H](NC(=O)CC[C@@H](NC(=O)[C@H](C)NC(=O)/C=C/c4ccc(F)cc4Cl)C(N)=O)C(=O)O)[C@@H](NC(=O)OC(C)(C)C)c4ccccc4)C[C@@](O)([C@@H](OC(=O)c4ccccc4)[C@H]21)C3(C)C
Stability [6]: Stable
AUC(0-inf) [7]: 4330 ng·h/mL
AUC(0-inf) [8]: 1640 ng·h/mL
fraction unbound at 4 h [9]: 0.007
inhibition in vivo at 10 mg/kg (4T1 [10]): 37%
NOAEL [11]: 6 mg/kg
half-life [12]: 1.56 h
IC50 (NCI-H522): 16.3 nM
MRT [13]: 2.2 h
Activity (4T1 [14]): inactive
Stability [15]: Stable
AUC(0-inf) [16]: 46100 ng·h/mL
Activity (4T1 [17]): Active
Activity [18]: Toxic
Activity (4T1 [19]): inactive
AUC(0-t) at 24 h [20]: 4320 ng·h/mL
Activity [21]: Non-Toxic
AUC(0-t) at 24 h [22]: 17200 ng·h/mL
Activity [23]: Toxic
Activity [24]: Non-Toxic
Activity [25]: Toxic
clearance [26]: 3.39 mL/min/kg
half-life [27]: 0.509 h
IC50 (MCF7): 16.3 nM
clearance [28]: 5.13 mL/min/kg
Tmax [29]: 0.5 h
Stability [30]: Stable
clearance [31]: 3.85 mL/min/kg
